Common to all, as to assay type: functional
For test [1], the system named is Gloeophyllum trabeum. Description: Antifungal activity against Gloeophyllum trabeum BCRC 31614 (wood decay fungi) assessed as reduction of fungi mycelium growth at 100 ug/ml. In short, it runs like this:
(§1)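 Fungi kept on potato dextrose agar at 4 °C. Samples dissolved in 150 μL ethanol and mixed into 15 mL PDA to give the final concentration. A 5 mm mycelial plug from the culture edge was placed centrally on each 9-cm plate. Plates were held in the dark at 26 ± 2 °C and 70% RH. Antifungal index was scored once control plates without test material were fully overgrown.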

Test [2] has as its system Laetiporus sulphureus. Description: Antifungal activity against Laetiporus sulphureus BCRC 35305 (wood decay fungi) assessed as reduction of fungi mycelium growth at 100 ug/ml. In short, it runs like this:
as §1

The test system of test [3] is Trametes versicolor. Description: Antifungal activity against Trametes versicolor BCRC 35253 wood decay fungi assessed as reduction of fungi mycelium growth at 100 ug/ml. In short, it runs like this: as §1
Test [4] deals with Lenzites betulinus. Description: Antifungal activity against Lenzites betulinus BCRC 35296 assessed as reduction of fungi mycelium growth at 100 ug/ml. In short, it runs like this: as §1

SMILES strings stand for the structures.

The term inhibition denotes the drop in the measured response relative to a control, in per cent. Take `C[C@@H]1CC[C@H]2C(C)(C)[C@H]3C[C@@]12CC[C@@]3(C)O` [CEDROL]: the inhibition at 100 µg/mL in test [1] was 68.3%; in test [2] it was 100%; in test [3], 74.8%; in test [4] it was 95.5%.

`CCCCCCCCCC[N+](C)(C)CCCCCCCCCC` [DIDECYLDIMETHYLAMMONIUM CHLORIDE]: the inhibition at 100 µg/mL in test [1], in test [2], in test [3] and in test [4] was 100% in each case.

In the case of `C=CC(=C)CC[C@@H]1[C@@]2(C)CCCC(C)(C)[C@@H]2CC[C@@]1(C)O` [ISOABIENOL], the inhibition at 100 µg/mL in test [1] is 6.8%; in test [2], 8.2%; in test [3] it was 27.8%; in test [4], 25.6%.

On to `CC1=C[C@@H]2[C@@H](CC1)[C@@](C)(O)CC[C@H]2C(C)C` [T-CADINOL], for which the inhibition at 100 µg/mL turned out to be 100% in test [1], 100% in test [2], 51.4% in test [3] and 100% in test [4].

As to `CC1=C[C@H]2[C@H](C(C)C)CC[C@](C)(O)[C@H]2CC1` [T-MUUROLOL], the inhibition at 100 µg/mL in test [1] was 100%; in test [2] it was 100%; in test [3] it was 39.5%; in test [4] it was 100%.

For the origin of these results see ChEMBL document CHEMBL3045566, “Phytochemicals from Cunninghamia konishii Hayata act as antifungal agents” (2012).
